Assay results gathered from unrelated publications.
Lines come from different studies, so protocols differ.
Target: NAD-dependent protein deacetylase sirtuin-1 (SIRT1, Homo sapiens, UniProt Q96EB6)
Observed: enzyme activity
Action: inhibitor
Sequence (Q96EB6 193-741, as in one of the studies): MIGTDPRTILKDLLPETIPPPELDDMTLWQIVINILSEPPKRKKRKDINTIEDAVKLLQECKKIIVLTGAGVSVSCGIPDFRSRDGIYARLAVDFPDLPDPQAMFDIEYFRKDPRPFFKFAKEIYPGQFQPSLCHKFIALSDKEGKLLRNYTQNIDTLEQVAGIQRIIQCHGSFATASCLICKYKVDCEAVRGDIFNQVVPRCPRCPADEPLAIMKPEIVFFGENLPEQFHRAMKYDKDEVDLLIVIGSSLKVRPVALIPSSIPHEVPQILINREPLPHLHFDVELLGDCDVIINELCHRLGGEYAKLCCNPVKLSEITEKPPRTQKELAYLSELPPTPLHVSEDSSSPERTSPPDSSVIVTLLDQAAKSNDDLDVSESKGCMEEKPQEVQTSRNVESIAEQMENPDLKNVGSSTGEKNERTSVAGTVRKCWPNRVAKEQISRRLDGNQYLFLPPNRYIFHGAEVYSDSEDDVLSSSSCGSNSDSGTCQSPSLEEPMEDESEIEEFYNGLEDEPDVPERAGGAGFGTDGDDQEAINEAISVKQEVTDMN

| Compound | assay | conditions | inhibition |
| --- | --- | --- | --- |
| CCCCCC1CC(=O)c2ccc(F)cc2O1 (stereo not shown) | fluorescence | 200 µM | 3.8% |
| O=C(NC1CCC1)[C@H](Cc1c[nH]c2ccccc12)NC(=O)[C@H](CCCCNC(=S)NCCc1nnn[nH]1)NS(=O)(=O)c1cccc(F)c1 | – | 10 µM | 17% |
| CC(=S)NCCCC[C@H](NC(=O)OCc1ccccc1)C(=O)N[C@@H](Cc1c[nH]c2ccccc12)C(=O)N[C@@H](CCC(=O)O)C(N)=O | – | 1 µM | 83% |
| NC(=O)CCNC(=S)NCCCC[C@H](NS(=O)(=O)c1cccc(F)c1)C(=O)N[C@@H](Cc1c[nH]c2ccccc12)C(=O)NC1CCC1 | – | 10 µM | 3% |
| CCCCCC1C=Cc2cc(Cl)cc(Br)c2O1 (stereo not shown) | fluorescence | 200 µM | 7.1% |
| CCCCCCCCCCCCNC(=S)NCCCC[C@H](NC(=O)OCc1ccccc1)C(=O)N[C@@H](Cc1c[nH]c2ccccc12)C(=O)N[C@@H](CCCNC(=N)N)C(N)=O | – | 1 µM | 52% |
| O=C(NC1CCC1)[C@H](Cc1c[nH]c2ccccc12)NC(=O)[C@H](CCCCNC(=S)NCc1n[nH]c(=S)o1)NS(=O)(=O)c1cccc(F)c1 | – | 30 µM | 37% |
| Ic1cccc2cnccc12 | – | 10 µM | 2% |
| CCCCC[C@@H]1CC(=O)c2cc(Cl)cc(Br)c2O1 | fluorescence | 200 µM | 5.3% |
| Cc1ccc(C(=O)Nc2ccc(S(=O)(=O)O)c3cc(S(=O)(=O)O)cc(S(=O)(=O)O)c23)cc1NC(=O)c1cccc(NC(=O)Nc2cccc(C(=O)Nc3cc(C(=O)Nc4ccc(S(=O)(=O)O)c5cc(S(=O)(=O)O)cc(S(=O)(=O)O)c45)ccc3C)c2)c1 | – | 10 µM | 74% |
